Source: PMC9924099 (Journal of medicinal chemistry, 2021)

Assays:
[1] = target: p53^R280K in MDA-MB-231 cells (Homo sapiens, UniProt P04637, R280K); test: Western blot of p53 expression; format: cell-based; conditions: MDA-MB-231, 6 μM or 12 μM, 24 h
Method in brief: (§1)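 Cells were treated 24 h with 6 μM or 12 μM test compound or DMSO and lysed in NP-40/Tris-Cl pH 8.0 buffer with protease inhibitors. Load on 4–12% SDS-PAGE was 20 μg for MDA-MB-231 and MDA-MB-468 or 50 μg for MCF-7. After PVDF transfer, blots were probed with p53 DO-1 antibody, reprobed for GAPDH as loading control and developed by ECL.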

[2] = tested on: caspase 3 and PARP1 in WT p53 MCF-7 cells; test: Western blot of caspase 3 and PARP1; format: cell-based, human; conditions: MCF-7 (caspase 3-deficient), 24 h
Method in brief: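 MCF-7 cells were treated with test compound or DMSO for 24 h and lysed on ice for 30 min (20 mM Tris-Cl pH 8.0, 137 mM NaCl, 10% glycerol, 1% NP-40, 2 mM EDTA, protease inhibitors). Lysates were cleared at 18,500 × g. 100 μg lysate was run on 4–12% SDS-PAGE, transferred to PVDF and probed with anti-PARP and anti-caspase 3 (1:1000), HRP secondary and ECL. GAPDH served as loading control.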

[3] = target: WT p53 in MCF-7 cells (Homo sapiens, UniProt P04637); test: Western blot of p53 expression; format: cell-based; conditions: MCF-7, 6 μM or 12 μM, 24 h
Method in brief: as §1

[4] = target: p53^R273H in MDA-MB-468 cells (Homo sapiens, UniProt P04637, R273H); test: Western blot of p53 expression; format: cell-based; conditions: MDA-MB-468, 6 μM or 12 μM, 24 h
Method in brief: as §1

[5] = Log P determination; format: physicochemical; conditions: octanol/sodium phosphate buffer (pH 7.4)
[6] = tested on: caspase 3 and PARP1 in p53^R280K MDA-MB-231 cells; test: Western blot of caspase 3 and PARP1; format: cell-based, human; conditions: MDA-MB-231, 24 h
Method in brief: (§2)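 Cells grown in RPMI 1640 with 10% FBS, 1% penicillin/streptomycin and 1% L-glutamine, then given test compound or DMSO control for 24 h. Lysed 30 min on ice in Tris-Cl pH 8.0/NaCl/glycerol/NP-40/EDTA buffer with protease inhibitors, then cleared. 100 μg lysate run on 4-12% SDS-PAGE, transferred to PVDF, probed with anti-PARP and anti-caspase 3 (1:1000 each). ECL detection.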

[7] = human, in vivo; cited from earlier work
[8] = tested on: WT p53 MCF-7 cells; test: WST-1 cell proliferation assay; format: cell-based, human; conditions: MCF-7, 24 h or 72 h; compared to mutant p53 cells
Method in brief: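 WST-1 assay. Test compound in DMSO was added to cells at 40,000 cells/ml, giving 1% DMSO final, and plated at 4,000 cells/well in duplicate; medium-only wells served as background. Incubation was 24 h or 72 h at 37 °C, then WST-1 for 2 h and OD450 read. Proliferation is expressed as % of DMSO control; triplicate experiments. MCF-7 grown in RPMI 1640, MDA-MB-436 in DMEM.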

[9] = tested on: caspase 3 and PARP1 in p53^R273H MDA-MB-468 cells; test: Western blot of caspase 3 and PARP1; format: cell-based, human; conditions: MDA-MB-468, 24 h
Method in brief: as §2

For `S=C=NCCc1ccccc1` [PEITC, Phenethyl isothiocyanate, reference compound], the “mutant p53 expression (western blot)” value [1] was “significant decrease”, the “levels of uncleaved PARP1 and cleaved-PARP1” value [2] was “significant decrease in the levels of uncleaved PARP1 and accumulation of cleaved-PARP1” and the “WT p53 expression (western blot)” value [3] was “increase in p53 levels”. The “mutant p53 expression (western blot)” value [4] was “significant decrease”, the logP at 18 h [5] was 3.5 and the “levels of uncleaved caspase 3, uncleaved PARP1 and cleaved-PARP1” value [6] was “significant decrease in the levels of uncleaved caspase 3 and accumulation of cleaved-PARP1 fragments”. For the same compound, the estimated half-life [7] was ~ 2.4 h, the “inhibition of cell proliferation / sensitivity (in words)” value [8] was “considerably less sensitive” and the “levels of uncleaved caspase 3, uncleaved PARP1 and cleaved-PARP1” value [9] was “significant decrease in the levels of uncleaved caspase 3 and accumulation of cleaved-PARP1 fragments”.
